Series [1] is described as follows: Cell cycle arrest in human BT474 cells assessed as G2/M phase accumulation at 1 uM incubated for 1 hr followed by 24 hrs incubation in drug free medium by propidium iodide staining based flow cytometry. The format is functional. The note with it: BT-474. In short, it runs like this:
(§1)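 About 2 × 10⁵ BT-474 cells were exposed to 1 μM for 1 h, then kept 24 h in drug-free, serum-free medium. Cells were fixed in 70% ethanol (2 h, −20 °C) and stained with 100 μg/mL RNase plus 40 μg/mL propidium iodide (4 °C, 30 min). DNA content was read on 10,000 cells by FACS. Experiments were done in triplicate.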
On the technique in general: Flow cytometry measures light scatter and fluorescence of single cells or particles in a stream.

The nature of series [2]: Cell cycle arrest in human BT474 cells assessed as S phase accumulation at 1 uM incubated for 1 hr followed by 24 hrs incubation in drug free medium by propidium iodide staining based flow cytometry (reference value: 8.4 to 13.6%). The format is functional. As to conditions: BT-474; call rule not given here. The method, boiled down: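 About 2 × 10⁵ BT-474 cells exposed 1 h, then 24 h in drug-free, serum-free medium. Cells were fixed in 70% ethanol for 2 h at −20 °C, then stained with 100 μg/mL RNase plus 40 μg/mL propidium iodide for 30 min at 4 °C. DNA content was read by FACS (10,000 events). Triplicate.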

In series [3] the target is T1, Receptor tyrosine-protein kinase erbB-2 (Homo sapiens, UniProt P04626). As to the kind of experiment: Binding affinity to HER2 extracellular domain (unknown origin) by SPR assay. Background: SPR reads the build-up and loss of mass on a sensor chip optically.
T1 sequence (P04626 whole entry, the tested form may be a part): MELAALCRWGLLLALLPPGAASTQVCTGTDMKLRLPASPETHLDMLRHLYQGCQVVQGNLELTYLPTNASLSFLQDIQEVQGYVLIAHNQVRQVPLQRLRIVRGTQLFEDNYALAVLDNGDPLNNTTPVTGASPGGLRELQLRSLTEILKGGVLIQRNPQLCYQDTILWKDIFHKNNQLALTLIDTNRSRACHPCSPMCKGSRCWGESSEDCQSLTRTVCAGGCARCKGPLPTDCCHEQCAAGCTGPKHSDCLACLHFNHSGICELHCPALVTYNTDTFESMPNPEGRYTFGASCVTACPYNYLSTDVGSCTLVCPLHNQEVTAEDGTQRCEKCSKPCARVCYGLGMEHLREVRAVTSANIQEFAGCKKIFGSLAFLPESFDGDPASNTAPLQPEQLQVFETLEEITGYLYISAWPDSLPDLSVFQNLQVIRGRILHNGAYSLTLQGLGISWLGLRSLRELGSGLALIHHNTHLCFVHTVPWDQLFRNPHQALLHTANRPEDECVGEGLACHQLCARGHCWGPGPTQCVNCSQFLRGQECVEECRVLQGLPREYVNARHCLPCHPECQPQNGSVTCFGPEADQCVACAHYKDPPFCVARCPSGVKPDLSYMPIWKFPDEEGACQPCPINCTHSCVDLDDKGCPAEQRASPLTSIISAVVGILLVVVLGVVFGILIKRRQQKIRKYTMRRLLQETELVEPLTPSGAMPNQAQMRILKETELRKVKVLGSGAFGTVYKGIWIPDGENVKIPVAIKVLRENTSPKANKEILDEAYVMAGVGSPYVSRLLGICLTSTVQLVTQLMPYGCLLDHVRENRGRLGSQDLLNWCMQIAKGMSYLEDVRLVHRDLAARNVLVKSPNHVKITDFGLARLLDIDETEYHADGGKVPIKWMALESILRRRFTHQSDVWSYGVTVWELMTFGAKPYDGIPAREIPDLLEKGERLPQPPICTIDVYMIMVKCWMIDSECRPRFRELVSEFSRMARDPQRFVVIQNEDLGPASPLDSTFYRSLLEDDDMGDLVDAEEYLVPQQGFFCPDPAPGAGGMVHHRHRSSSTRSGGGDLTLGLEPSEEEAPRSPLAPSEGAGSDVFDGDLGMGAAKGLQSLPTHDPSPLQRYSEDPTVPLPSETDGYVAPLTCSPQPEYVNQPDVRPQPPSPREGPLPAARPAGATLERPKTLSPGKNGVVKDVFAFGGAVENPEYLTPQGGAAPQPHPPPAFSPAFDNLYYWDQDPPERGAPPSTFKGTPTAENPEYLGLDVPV
A short description of series [4]: Cell cycle arrest in human BT474 cells assessed as G0/G1 phase accumulation at 1 uM incubated for 1 hr followed by 24 hrs incubation in drug free medium by propidium iodide staining based flow cytometry. As to conditions: BT-474. The series is classed as functional. The method, boiled down:
as §1

Series [5] in a line: Antiproliferative activity against human MCF10A cells after 72 hrs by CellTiter-Glo assay. As to conditions: MCF-10A. The format is cell-based. In short, it runs like this:
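Cells were kept at 37 °C, 5% CO2. Media: RPMI-1640 (BT-474, MCF-7), EMEM (Calu-3), McCoy's (SKBR-3), DMEM (MCF-10A), each with 10% FBS, 1% pen-strep and 1% insulin. 10,000 cells per well were dosed with serial dilutions in serum-free medium. Luminescence was read by CellTiter-Glo and IC50 taken from the dose-response curve. Each experiment was run three times (SD).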
On the technique in general: ATP-based viability assays read luminescence as a measure of living cells.

Series [6] can be described thus: Antiproliferative activity against human MCF7 cells after 72 hrs by CellTiter-Glo assay. The series is classed as functional, cell-based. As to conditions: MCF7, 72 h. The method, boiled down:
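Cells were kept at 37 °C, 5% CO2. 10,000 cells per well were dosed with serial dilutions in serum-free medium. Luminescence was read by CellTiter-Glo and IC50 taken from the dose-response curve. Each experiment was run three times (SD).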

The nature of series [7]: Drug uptake in cytoplasm of human SKBR3 cells at 5 uM after 24 hrs by DAPI staining based confocal microscopic method. The format is ADME, cell-based. As to conditions: sk-br-3, 24 h. The method, boiled down: (§2)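 SKBR-3 cells were seeded for 24 h, then exposed to 5 μM at 37 °C for 30 min, 4 h or 24 h. Cells were PBS-washed, fixed in methanol at −20 °C for 5 min and mounted with DAPI.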

Series [8] is described as follows: Drug uptake in human MCF7 cells at 5 uM after 24 hrs by DAPI staining based confocal microscopic method. The series is classed as ADME, cell-based. The note with it: mcf7, 24 h.
A short description of series [9]: Drug uptake in cytoplasm of human SKBR3 cells at 5 uM after 4 hrs by DAPI staining based confocal microscopic method. As to conditions: sk-br-3, 4 h. The format is ADME, cell-based. In short, it runs like this:
as §2

A short description of series [10]: Drug uptake in nucleus of human SKBR3 cells at 5 uM after 4 hrs by DAPI staining based confocal microscopic method. The format is ADME, cell-based. As to conditions: sk-br-3, 4 h. In short, it runs like this: as §2
The nature of series [11]: Drug uptake in nucleus of human SKBR3 cells at 5 uM after 30 mins by DAPI staining based confocal microscopic method. The series is classed as ADME, cell-based. As to conditions: sk-br-3, 0.5 h. The method, boiled down:
as §2

Series [12] in a line: Drug degradation in human SKBR3 cells at 50 uM after 4 hrs by HPLC method. The format is ADME, cell-based, SK-BR-3. The note with it: read-out: Drug degradation. The method, boiled down:
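About 15,000 trypsinised SKBR-3 cells were resuspended with 50 μM (final) conjugate in serum-free medium at 37 °C, one sample per time point (0 min–48 h). Cells were lysed with chilled acetonitrile, sonicated and centrifuged, and the supernatant was cleaned on Sep-Pak. Intact-conjugate peak area was measured by C18 reversed-phase HPLC and expressed relative to time zero. Each time point was run in triplicate.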

A short description of series [13]: Drug uptake in cytoplasm of human SKBR3 cells at 5 uM after 30 mins by DAPI staining based confocal microscopic method. The series is classed as ADME, cell-based. As to conditions: sk-br-3, 0.5 h. The method, boiled down: (§3)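 SKBR-3 cells were seeded and treated 24 h later, then incubated at 37 °C for 30 min, 4 h or 24 h. Cells were fixed with methanol for 5 min at −20 °C and mounted in DAPI.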

Series [14] can be described thus: Drug uptake in human MCF7 cells at 5 uM after 30 mins by DAPI staining based confocal microscopic method. The series is classed as ADME, cell-based. The note with it: mcf7, 0.5 h. The method, boiled down: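 MCF-7 cells were run like the SKBR-3 imaging: 37 °C for 30 min, 4 h or 24 h, methanol fixation at −20 °C, and DAPI mounting.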
Series [15] can be described thus: Antiproliferative activity against human Calu3 cells after 48 hrs by CellTiter-Glo assay. The note with it: Calu-3, 48 h. The format is functional, cell-based. The method, boiled down: (§4)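 10,000 cells per well, plated the day before treatment. Triplicate wells got serially diluted drug (0.001 to 100 μM) in serum-free medium at 37 °C. 1% SDS and 1% DMSO served as controls. After a PBS wash, CellTiter-Glo was added for about 20 min and luminescence read. IC50 came from the dose-response curve. Each experiment was run three times (SD).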

The nature of series [16]: Antiproliferative activity against human BT474 spheroids after 3 days by CellTiter-Glo assay. The format is functional. As to conditions: BT-474, 72 h. In short, it runs like this:
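They were treated at 0.001–10 μM for 3 days at 37 °C, with 1% SDS and 1% DMSO as controls. Viability was read by 3D CellTiter-Glo luminescence and IC50 taken from the log plot. Each experiment was run three times (SD).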

Series [17] in a line: Antiproliferative activity against human BT474 cells after 48 hrs by CellTiter-Glo assay. The format is functional, cell-based. The note with it: BT-474, 48 h. The method, boiled down: as §4
Series [18] has as its target T1, Receptor tyrosine-protein kinase erbB-2. In words: Binding affinity to HER2 domain-4 (unknown origin) by SPR assay.
A short description of series [19]: Antiproliferative activity against human SKBR3 cells after 24 hrs by CellTiter-Glo assay. The format is functional, cell-based. The note with it: SK-BR-3, 24 h. The method, boiled down:
as §4

Series [20] can be described thus: Antiproliferative activity against human BT474 cells after 24 hrs by CellTiter-Glo assay. The format is functional, cell-based. The note with it: BT-474, 24 h. In short, it runs like this: as §4
Series [21] is described as follows: Drug uptake in human SKBR3 cells at 5 uM after 24 hrs by DAPI staining based confocal microscopic method. The format is ADME, cell-based. The note with it: sk-br-3, 24 h. The method, boiled down:
as §3

A short description of series [22]: Antiproliferative activity against human Calu3 cells after 24 hrs by CellTiter-Glo assay. The format is functional, cell-based. As to conditions: Calu-3, 24 h. In short, it runs like this:
as §4

Molecules are shown by their SMILES.

Usually Kd stands for the free concentration of one partner at which half of the binding sites on the other are occupied at equilibrium, for simple one-to-one binding. A lower Kd goes with tighter binding. A word on the IC50: it is the midpoint of a concentration-inhibition curve. Read a high IC50 as weaker potency in that assay. For the compound `N=C(N)NCCC[C@H](N)C(=O)N[C@@H](CC(=O)N[C@@H](Cc1ccccc1)C(=O)O)c1cccc2ccccc12`, the Activity was found to be 23.6% in [1], 5.7% in [2] and 67% in series [4]. This compound also had a Kd in series [3] of 1 µM. This compound registered an IC50 in [5] of over 50 µM.

For the compound `COc1cccc2c1C(=O)c1c(O)c3c(c(O)c1C2=O)C[C@@](O)(C(=O)CO)C[C@@H]3O[C@H]1C[C@H](NC(=O)CCCC(=O)N[C@@H](CCCNC(=N)N)C(=O)N[C@@H](CC(=O)N[C@@H](Cc2ccccc2)C(=O)O)c2cccc3ccccc23)[C@H](O)[C@H](C)O1`, the IC50 in series [6] was 0.8 µM. The Drug uptake result in [7], in series [8], in series [9], in series [10] and in series [11] was “Active” in each case. Further, the metabolised at 4 h, 50 µM in series [12] was found to be 50%.

Turning to `COc1cccc2c1C(=O)c1c(O)c3c(c(O)c1C2=O)C[C@@](O)(C(=O)CO)C[C@@H]3O[C@H]1C[C@H](N)[C@H](O)[C@H](C)O1` [DOXORUBICIN], the Drug uptake result in [13], in series [14], in [10], in series [11] and in [21] was “Active” throughout. Besides, the IC50 in series [15] turned out to be 0.11 µM; in [16] it was 0.18 µM; in series [17], 0.041 µM; in series [19], 0.034 µM; in series [5], 0.15 µM; in [20], 0.053 µM. For the same compound, the IC50 in [22] turned out to be 0.27 µM. Moreover, the Activity in [2] was 3.7%. In series [18], this compound had a Kd of 11000 µM.

(Values after ChEMBL document CHEMBL3877285, “Design of a doxorubicin-peptidomimetic conjugate that targets HER2-positive cancer cells” (Eur J Med Chem, 2017).)
